Data from ChEMBL document CHEMBL2176927 (J Med Chem, 2012).
Calls of active or inactive are those of the source. No cut-off for these calls is given here.

What was measured:
[1] = biological target: T1, Cytochrome P450 1A2 (Homo sapiens, UniProt P05177); experiment: Inhibition of CYP1A2-mediated phenacetin metabolism; format: ADME; conditions: recombinant enzyme
T1 sequence (P05177 whole entry): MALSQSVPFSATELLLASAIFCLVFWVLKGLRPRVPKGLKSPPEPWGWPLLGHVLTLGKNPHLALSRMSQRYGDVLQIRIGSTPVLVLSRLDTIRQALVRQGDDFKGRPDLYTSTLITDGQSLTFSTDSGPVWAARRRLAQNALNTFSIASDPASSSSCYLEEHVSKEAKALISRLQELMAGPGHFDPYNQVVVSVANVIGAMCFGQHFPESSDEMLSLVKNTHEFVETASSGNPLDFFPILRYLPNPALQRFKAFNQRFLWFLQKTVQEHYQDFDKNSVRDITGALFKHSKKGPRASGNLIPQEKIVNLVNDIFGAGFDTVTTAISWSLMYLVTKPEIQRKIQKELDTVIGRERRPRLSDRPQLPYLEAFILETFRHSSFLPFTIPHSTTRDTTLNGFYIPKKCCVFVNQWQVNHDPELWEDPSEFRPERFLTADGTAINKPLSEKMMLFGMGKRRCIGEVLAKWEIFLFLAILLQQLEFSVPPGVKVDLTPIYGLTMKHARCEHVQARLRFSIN

[2] = Clearance in rat liver microsomes; format: ADME, Microsome
Method in brief: (§1)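 Hepatic clearance (Clhep) predicted from incubation with human, rat or mouse liver microsomes.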

[3] = tested on: PC-3; experiment: Cytotoxicity against human pTEN deficient PC3 after 3 days; format: functional, cell-based; conditions: PC-3, 72 h
[4] = biological target: Cytochrome P450 2D6 (Homo sapiens, UniProt P10635); experiment: Inhibition of CYP2D6-mediated dextromethorphan metabolism; format: ADME; conditions: recombinant enzyme
[5] = AUC in mouse at 5 mg/kg, po; format: ADME, organism-based; set-up: dose 5 mg/kg, route oral; conditions: plasma
[6] = biological target: Cytochrome P450 3A4 (Homo sapiens, UniProt P08684); experiment: Inhibition of CYP3A4-mediated midazolam and testosterone metabolism; format: ADME; conditions: recombinant enzyme
[7] = Oral bioavailability in mouse at 5 mg/kg; format: ADME, organism-based; conditions: in vivo
[8] = Clearance in human liver microsomes; format: ADME, Microsome; method in brief: as §1
[9] = Clearance in mouse liver microsomes; format: ADME, Microsome; method in brief: as §1
[10] = biological target: Cytochrome P450 2C9 (Homo sapiens, UniProt P11712); experiment: Inhibition of CYP2C9-mediated warfarin metabolism; format: ADME; conditions: recombinant enzyme
[11] = biological target: Cytochrome P450 2C19 (Homo sapiens, UniProt P33261); experiment: Inhibition of CYP2C19-mediated mephenytoin metabolism; format: ADME; conditions: recombinant enzyme
[12] = Volume of distribution at steady state in mouse at 1 mg/kg, iv; format: ADME, organism-based; set-up: dose 1 mg/kg, route intravenous; conditions: in vivo, read-out: Vdss
[13] = Clearance in mouse at 1 mg/kg, iv; format: ADME, organism-based; set-up: dose 1 mg/kg, route intravenous; conditions: in vivo
[14] = Half life in mouse at 1 mg/kg, iv; format: ADME, organism-based; set-up: dose 1 mg/kg, route intravenous; conditions: in vivo
[15] = Inhibition of mTORC2 in human pTEN deficient NCI-PC3 cells assessed as reduction of Akt phosphorylation at Ser473; format: cell-based
[16] = Cytotoxicity against human MCF7/neo expressing HER2 after 3 days; format: functional
[17] = tested on: Mus musculus; experiment: Inhibition of mTORC1 in human PC3 cells xenografted mouse assessed as reduction of phosphorylated p70S6K level at 10 mg/kg, po after 6 hrs; format: functional, organism-based; set-up: dose 10 mg/kg; conditions: PC-3
[18] = tested on: Mus musculus; experiment: Inhibition of mTORC2 in human PC3 cells xenografted mouse assessed as reduction of phosphorylated Akt level at 10 mg/kg, po after 6 hrs; format: functional, organism-based; set-up: dose 10 mg/kg; conditions: PC-3
Method in brief: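 NCI-PC3 s.c. xenografts in female NCR.nude mice grown to about 500 mm3, then randomized (n = 4). Oral suspension in 0.5% methylcellulose/0.2% Tween 80. Tumors were lysed, normalized by BCA assay, and loaded at 20 µg/well. pAkt Ser473 and total Akt were measured in duplex on Meso Scale electrochemiluminescence in duplicate per mouse, relative to time-matched vehicle mean.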

[19] = Plasma protein binding in human; format: ADME, cell-free; conditions: read-out: PPB (converted)
[20] = Plasma protein binding in mouse; format: ADME, cell-free; conditions: read-out: PPB (converted)
[21] = Plasma protein binding in rat; format: ADME, cell-free; conditions: read-out: PPB (converted)
[22] = tested on: PC-3; experiment: Antitumor activity against human PC3 cells xenografted mouse assessed as tumor growth inhibition at 10 mg/kg, po qd for 14 days; format: functional, organism-based; set-up: dose 10 mg/kg
Method in brief: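 Female NCR.nude mice implanted s.c. in right hind flank with NCI-PC3 cells (5 × 10^6 in Hank's balanced salt solution). Dosing started QD at average tumor volume 200 mm3, 5 mice per group. Body weight recorded twice weekly; 10% body weight loss was the limit for tolerated doses, and mice were euthanized at 20% loss or tumor volume 2000 mm3.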

[23] = tested on: Mus musculus; experiment: Inhibition of mTORC1 in human U87 cells xenografted mouse assessed as reduction of phosphorylated p70S6K level at 10 mg/kg, po after 24 hrs; format: functional, organism-based; set-up: dose 10 mg/kg; conditions: U-87MG ATCC
[24] = tested on: Mus musculus; experiment: Inhibition of mTORC2 in human U87 cells xenografted mouse assessed as reduction of phosphorylated Akt level at 10 mg/kg, po after 24 hrs; format: functional, organism-based; set-up: dose 10 mg/kg; conditions: U-87MG ATCC
Method in brief: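 U87 glioma (PTEN-deficient) tumor-bearing mice, four per compound and time point. Tumor and blood were sampled over 24 h. Phospho-Akt was measured in duplicate samples per mouse and expressed relative to time-matched vehicle controls; mean ± one SD.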

[25] = Selectivity ratio of Ki for PI3Kalpha to Ki for mTOR
[26] = tested on: PC-3; experiment: Antitumor activity against human PC3 cells xenografted mouse assessed as tumor growth inhibition at […] to 100 mg/kg, po bid for 14 days; format: functional, organism-based
Method in brief: (§2)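 Female NCR.nude mice with subcutaneous NCI-PC3 flank tumours, dosed orally once daily (or twice daily at the same daily total) for 14 days from a mean tumour volume of 200 mm3; 5 mice/group. Caliper volume is (L x W x W)/2, measured twice weekly.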

[27] = species: Mus musculus; conditions: U-87MG ATCC, 100 mg/kg
[28] = species: Mus musculus; conditions: PC-3, 25 to 100 mg/kg
[29] = tested on: PC-3; experiment: Antitumor activity against human PC3 cells xenografted mouse assessed as tumor growth inhibition at 50 mg/kg, po qd for 14 days; format: functional, organism-based; set-up: dose 50 mg/kg; method in brief: as §2
[30] = species: Mus musculus; conditions: PC-3, 25 to 100 mg/kg; remark: listed apart in the source
[31] = tested on: PC-3; experiment: Antitumor activity against human PC3 cells xenografted mouse assessed as tumor growth inhibition at 6.25 to 100 mg/kg, po qd for 14 days; format: functional, organism-based; method in brief: as §2
[32] = tested on: Mus musculus; experiment: Toxicity in human PC3 cells xenografted mouse assessed as reduction of body weight at 200 mg/kg, po qd for 14 days; format: organism-based, PC-3; set-up: dose 200 mg/kg, route oral; scale not given: the % may be the effect or the level left; conditions: in vivo, 336 h
Method in brief: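 Same PC3 s.c. xenograft in nude mice with QD oral dosing, 5 animals per group. Body weight was measured twice weekly; loss above 10% is the protocol limit for tolerated doses and triggers a dosing holiday.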

[33] = species: Mus musculus; conditions: U-87MG ATCC, 100 mg/kg; remark: listed apart in the source

Chain of Cytochrome P450 2C19 (P33261 whole entry): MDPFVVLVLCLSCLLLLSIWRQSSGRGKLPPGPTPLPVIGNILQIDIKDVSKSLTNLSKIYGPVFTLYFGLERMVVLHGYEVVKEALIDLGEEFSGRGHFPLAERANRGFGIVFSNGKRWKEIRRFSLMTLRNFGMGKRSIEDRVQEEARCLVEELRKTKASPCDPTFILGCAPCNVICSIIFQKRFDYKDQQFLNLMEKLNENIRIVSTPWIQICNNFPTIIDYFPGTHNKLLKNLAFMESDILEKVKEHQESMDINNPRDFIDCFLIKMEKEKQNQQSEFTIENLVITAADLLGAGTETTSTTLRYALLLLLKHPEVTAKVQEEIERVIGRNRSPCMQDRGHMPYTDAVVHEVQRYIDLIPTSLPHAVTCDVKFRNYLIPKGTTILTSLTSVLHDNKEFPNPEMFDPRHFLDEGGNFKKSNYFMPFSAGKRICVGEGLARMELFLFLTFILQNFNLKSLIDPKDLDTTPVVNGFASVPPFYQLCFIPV
Chain of Cytochrome P450 2C9 (P11712 whole entry): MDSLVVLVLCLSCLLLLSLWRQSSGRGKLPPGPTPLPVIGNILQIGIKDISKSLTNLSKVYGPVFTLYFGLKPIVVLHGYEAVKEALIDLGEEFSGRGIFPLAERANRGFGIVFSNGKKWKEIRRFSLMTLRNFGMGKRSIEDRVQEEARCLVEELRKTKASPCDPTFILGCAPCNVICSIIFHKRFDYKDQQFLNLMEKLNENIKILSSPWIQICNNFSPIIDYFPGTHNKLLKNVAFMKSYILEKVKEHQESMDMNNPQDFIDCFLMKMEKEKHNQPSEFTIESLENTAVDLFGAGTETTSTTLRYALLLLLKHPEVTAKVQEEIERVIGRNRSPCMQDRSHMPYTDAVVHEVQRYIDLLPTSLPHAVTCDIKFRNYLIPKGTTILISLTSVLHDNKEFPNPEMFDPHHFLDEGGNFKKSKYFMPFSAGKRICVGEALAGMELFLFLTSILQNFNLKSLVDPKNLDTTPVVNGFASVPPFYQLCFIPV
Chain of Cytochrome P450 2D6 (P10635 whole entry): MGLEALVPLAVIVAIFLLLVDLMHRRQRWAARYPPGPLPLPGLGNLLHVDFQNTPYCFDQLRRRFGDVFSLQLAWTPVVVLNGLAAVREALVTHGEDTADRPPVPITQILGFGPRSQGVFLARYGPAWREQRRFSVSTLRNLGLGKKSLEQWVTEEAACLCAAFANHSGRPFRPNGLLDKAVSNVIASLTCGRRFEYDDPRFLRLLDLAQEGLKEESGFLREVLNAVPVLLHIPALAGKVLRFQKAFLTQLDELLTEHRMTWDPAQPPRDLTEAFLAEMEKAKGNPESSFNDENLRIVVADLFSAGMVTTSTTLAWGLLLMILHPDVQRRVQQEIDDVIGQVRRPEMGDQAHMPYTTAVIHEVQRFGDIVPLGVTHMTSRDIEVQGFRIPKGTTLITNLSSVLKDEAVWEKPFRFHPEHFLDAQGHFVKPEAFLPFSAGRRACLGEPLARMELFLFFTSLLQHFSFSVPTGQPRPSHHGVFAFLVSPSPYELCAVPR
Chain of Cytochrome P450 3A4 (P08684 whole entry): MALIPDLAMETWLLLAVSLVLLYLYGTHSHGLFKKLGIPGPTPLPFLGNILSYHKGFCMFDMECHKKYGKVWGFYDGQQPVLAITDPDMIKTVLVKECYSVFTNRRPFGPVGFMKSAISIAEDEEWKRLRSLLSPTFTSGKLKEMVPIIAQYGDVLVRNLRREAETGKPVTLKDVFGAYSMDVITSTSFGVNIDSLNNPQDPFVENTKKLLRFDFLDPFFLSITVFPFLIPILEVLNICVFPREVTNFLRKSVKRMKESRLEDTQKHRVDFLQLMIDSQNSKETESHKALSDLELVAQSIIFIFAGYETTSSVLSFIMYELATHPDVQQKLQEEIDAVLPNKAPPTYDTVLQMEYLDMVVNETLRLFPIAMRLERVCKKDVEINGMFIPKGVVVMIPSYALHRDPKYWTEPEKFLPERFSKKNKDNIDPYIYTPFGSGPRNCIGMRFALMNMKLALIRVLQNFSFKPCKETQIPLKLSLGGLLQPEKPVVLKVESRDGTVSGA

Structure (SMILES) | inhibition (INH) [1] | CLhep predicted [2] [mL/min/kg] | IC50 [3] [nM] | inhibition (INH) [4] | AUC [5] [µM·h] | inhibition (INH) [6] | bioavailability [7] [%] | CLhep predicted [8] [mL/min/kg] | CLhep predicted [9] [mL/min/kg] | inhibition (INH) [10] | inhibition (INH) [11] | Vd [12] [L/kg] | clearance [13] [mL/min/kg] | half-life [14] [min] | IC50 [15] [nM] | IC50 [16] [nM] | further results
CCNC(=O)Nc1ccc(-c2nc3c(c(N4CCOC[C@@H]4C)n2)CCN(c2cccnn2)C3)cc1 | Not Active | 19 | 140 | Not Active | 0.87 | Not Active | 21.8 | 7.3 | 34 | Not Active | Not Active | 1.7 | 44 | 45 | 13 | 290 | –
CCNC(=O)Nc1ccc(-c2nc3c(c(N4CCOCC4)n2)CCN(S(C)(=O)=O)C3)cc1 | – | – | 430 | – | – | – | – | – | – | – | – | – | – | – | 43 | – | –
Cc1c(CN2CCN(C(=O)[C@H](C)O)CC2)sc2c(N3CCOCC3)nc(-c3cnc(N)nc3)nc12 | – | – | – | – | – | – | – | – | – | – | – | – | – | – | – | – | inhibition [17]: Active; inhibition [18]: Active
CCNC(=O)Nc1ccc(-c2nc3c(c(N4CCOC[C@@H]4C)n2)CCN(c2cnccn2)C3)cc1 | Not Active | – | 55 | Not Active | – | Not Active | – | – | – | Not Active | Not Active | – | – | – | 4.3 | 110 | –
CCNC(=O)Nc1ccc(-c2nc3c(c(N4CCOC[C@@H]4CC)n2)CCN(c2ncccn2)C3)cc1 | Not Active | – | 40 | Not Active | – | Not Active | – | – | – | Not Active | Not Active | – | – | – | 1.5 | 38 | –
CCNC(=O)Nc1ccc(-c2nc3c(c(N4CCOC[C@@H]4C)n2)CN(c2ncccn2)CC3)cc1 | – | 44 | – | – | 2.9 | – | 62 | 16 | 71 | – | – | 2.4 | 38 | 102 | – | – | fraction unbound [19]: 0.02; fraction unbound [20]: 0.03; fraction unbound [21]: 0.03
CCNC(=O)Nc1ccc(-c2nc3c(c(N4CCOC[C@@H]4C)n2)CCN(c2nnc(C)o2)C3)cc1 | Not Active | – | 310 | Not Active | – | Not Active | – | – | – | Not Active | Not Active | – | – | – | 22 | 130 | –
CCNC(=O)Nc1ccc(-c2nc3c(c(N4CCOCC4)n2)CCN(C(=O)OC(C)(C)C)C3)cc1 | – | – | – | – | – | – | – | – | – | – | – | – | – | – | 22 | – | –
CCNC(=O)Nc1ccc(-c2nc3c(c(N4CCOCC4)n2)CCN(C(=O)c2ccccc2)C3)cc1 | – | – | 340 | – | – | – | – | – | – | – | – | – | – | – | 22 | – | –
CCOC(=O)Nc1ccc(-c2nc3c(c(N4CCOCC4)n2)CCN(C(=O)c2ccccc2)C3)cc1 | – | – | 4800 | – | – | – | – | – | – | – | – | – | – | – | 115 | – | –
CCNC(=O)Nc1ccc(-c2nc3c(c(N4CCOCC4)n2)CCN(C(=O)OC)C3)cc1 | – | – | 220 | – | – | – | – | – | – | – | – | – | – | – | 37 | – | –
CCNC(=O)Nc1ccc(-c2nc3c(c(N4CCOC[C@@H]4C)n2)CCN(c2nc(C)ns2)C3)cc1 | Not Active | 29 | 230 | Not Active | 2.5 | Not Active | 32 | 19 | 58 | Not Active | Not Active | 0.72 | 22 | 31.8 | 8.7 | 69 | fraction unbound [19]: 0.03; fraction unbound [20]: 0.02; fraction unbound [21]: 0.04
CCNC(=O)Nc1ccc(-c2nc3c(c(N4CCOC[C@@H]4C)n2)CN(c2cnccn2)CC3)cc1 | – | 44 | – | – | 0.41 | – | 29 | 15 | 80 | – | – | 1.4 | 120 | 10.8 | – | – | fraction unbound [19]: 0.03; fraction unbound [20]: 0.03; fraction unbound [21]: 0.04
CO[C@H]1C[C@@H]2CC[C@@H](C)[C@@](O)(O2)C(=O)C(=O)N2CCCC[C@H]2C(=O)O[C@H]([C@H](C)C[C@@H]2CC[C@@H](O)[C@H](OC)C2)CC(=O)[C@H](C)/C=C(\C)[C@@H](O)[C@@H](OC)C(=O)[C@H](C)C[C@H](C)/C=C/C=C/C=C/1C | – | – | – | – | – | – | – | – | – | – | – | – | – | – | – | – | TGI [22]: Active; inhibition [23]: Active; inhibition [24]: inactive
CCNC(=O)Nc1ccc(-c2nc(N3CCOCC3)c3sc(C(C)(C)O)cc3n2)cc1 | – | – | – | – | – | – | – | – | – | – | – | – | – | – | – | – | Ratio Ki [25]: 20
CCNC(=O)Nc1ccc(-c2nc3c(c(N4CCOC[C@@H]4C)n2)CCN(c2ncccn2)C3)cc1 | Not Active | 33 | 150 | Not Active | 2 | Not Active | 42 | 15 | 61 | Not Active | Not Active | 1.2 | 36 | 102 | 3.3 | 57 | TGI [26]: Active; inhibition [27]: inactive; inhibition [28]: Active; fraction unbound [19]: 0.02; TGI [29]: Active; inhibition [30]: Active; fraction unbound [20]: 0.01; TGI [31]: Active; Activity [32]: 10%; inhibition [33]: inactive; fraction unbound [21]: 0.03
